According to ChEMBL document CHEMBL5058577, “EUbOPEN Chemogenomics Library 2 (Multiplex)” (2022):

Test system: HEK-293T
Experiment: Multiplex assay against HEK293T
Format: toxicity, cell-based
Details: human
In short: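 Cells stained live at seeding with Hoechst33342, BioTracker Green Microtubule Cytoskeleton Dye, MitoTracker Red and Annexin V Alexa Fluor 680 were imaged on a CQ1 microscope at 37°C and 5% CO2 after compound addition. Their classification by CellPathfinder machine-learning gating ran from Hoechst high-intensity objects versus normal cells, to healthy, pyknosed or fragmented nuclei among normal cells, to mitotic or apoptotic among pyknosed cells. Tubulin, mitochondrial-mass and membrane-permeability phenotypes are per cents of healthy-nucleus cells.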

[1] = 12 h, 1 µM, compound concentration 1 uM, replicate 1
[2] = 12 h, 1 µM, compound concentration 1 uM, replicate 2
[3] = 12 h, 10 µM, compound concentration 10 uM, replicate 1
[4] = 12 h, 10 µM, compound concentration 10 uM, replicate 2
[5] = 24 h, 1 µM, compound concentration 1 uM, replicate 1
[6] = 24 h, 1 µM, compound concentration 1 uM, replicate 2
[7] = 24 h, 10 µM, compound concentration 10 uM, replicate 1
[8] = 24 h, 10 µM, compound concentration 10 uM, replicate 2
[9] = 48 h, 1 µM, compound concentration 1 uM, replicate 1
[10] = 48 h, 1 µM, compound concentration 1 uM, replicate 2
[11] = 48 h, 10 µM, compound concentration 10 uM, replicate 1
[12] = 48 h, 10 µM, compound concentration 10 uM, replicate 2

## C[C@@H]1C[C@H]2[C@@H]3CCC4=CC(=O)C=C[C@]4(C)[C@@]3(F)[C@@H](O)C[C@]2(C)[C@@]1(O)C(=O)CO [DEXAMETHASONE]
[1]
  Population Apoptotic (%): 37%
  Population Fragmented Nuclei (%): 8%
  Population Healthy Nuclei (%): 78%
  Population Hoechst High Intensity Objects (%): 2%
  Population Membrane Permeable-Phenotype (%): 1%
  Population Mitochondria Different-Phenotype (%): 45%
  Population Mitotic Cells (%): 62%
  Population Normal (%): 97%
  Population Pyknosed Nuclei (%): 12%
  Population Tubulin-Different-Phenotype (%): 24%
  Total Cell Count: 420
[2]
  Population Apoptotic (%): 53%
  Population Fragmented Nuclei (%): 7%
  Population Healthy Nuclei (%): 80%
  Population Hoechst High Intensity Objects (%): 8%
  Population Membrane Permeable-Phenotype (%): 0%
  Population Mitochondria Different-Phenotype (%): 62%
  Population Mitotic Cells (%): 46%
  Population Normal (%): 91%
  Population Tubulin-Different-Phenotype (%): 26%
  Total Cell Count: 372
[3]
  Population Apoptotic (%): 37%
  Population Fragmented Nuclei (%): 7%
  Population Healthy Nuclei (%): 79%
  Population Hoechst High Intensity Objects (%): 6%
  Population Membrane Permeable-Phenotype (%): 0%
  Population Mitochondria Different-Phenotype (%): 44%
  Population Mitotic Cells (%): 62%
  Population Normal (%): 93%
  Population Pyknosed Nuclei (%): 13%
  Population Tubulin-Different-Phenotype (%): 33%
  Total Cell Count: 374
[4]
  Population Apoptotic (%): 44%
  Population Fragmented Nuclei (%): 5%
  Population Healthy Nuclei (%): 81%
  Population Hoechst High Intensity Objects (%): 14%
  Population Mitochondria Different-Phenotype (%): 69%
  Population Mitotic Cells (%): 55%
  Population Normal (%): 85%
  Population Tubulin-Different-Phenotype (%): 39%
  Total Cell Count: 436
[5]
  Population Apoptotic (%): 31%
  Population Fragmented Nuclei (%): 9%
  Population Healthy Nuclei (%): 78%
  Population Hoechst High Intensity Objects (%): 4%
  Population Membrane Permeable-Phenotype (%): 0%
  Population Mitochondria Different-Phenotype (%): 30%
  Population Mitotic Cells (%): 68%
  Population Normal (%): 95%
  Population Pyknosed Nuclei (%): 12%
  Population Tubulin-Different-Phenotype (%): 17%
  Total Cell Count: 569
[6]
  Population Apoptotic (%): 42%
  Population Fragmented Nuclei (%): 12%
  Population Healthy Nuclei (%): 79%
  Population Hoechst High Intensity Objects (%): 7%
  Population Mitochondria Different-Phenotype (%): 45%
  Population Mitotic Cells (%): 57%
  Population Normal (%): 92%
  Population Pyknosed Nuclei (%): 8%
  Total Cell Count: 499
[7]
  Population Apoptotic (%): 36%
  Population Fragmented Nuclei (%): 8%
  Population Healthy Nuclei (%): 74%
  Population Hoechst High Intensity Objects (%): 6%
  Population Membrane Permeable-Phenotype (%): 0%
  Population Mitochondria Different-Phenotype (%): 30%
  Population Mitotic Cells (%): 63%
  Population Normal (%): 93%
  Population Pyknosed Nuclei (%): 16%
  Population Tubulin-Different-Phenotype (%): 29%
  Total Cell Count: 453
[8]
  Population Apoptotic (%): 44%
  Population Fragmented Nuclei (%): 9%
  Population Healthy Nuclei (%): 79%
  Population Hoechst High Intensity Objects (%): 15%
  Population Mitochondria Different-Phenotype (%): 43%
  Population Mitotic Cells (%): 56%
  Population Normal (%): 84%
  Population Pyknosed Nuclei (%): 11%
  Population Tubulin-Different-Phenotype (%): 22%
  Total Cell Count: 513
[9]
  Population Apoptotic (%): 30%
  Population Fragmented Nuclei (%): 15%
  Population Healthy Nuclei (%): 77%
  Population Hoechst High Intensity Objects (%): 1%
  Population Membrane Permeable-Phenotype (%): 1%
  Population Mitochondria Different-Phenotype (%): 18%
  Population Mitotic Cells (%): 69%
  Population Normal (%): 98%
  Population Pyknosed Nuclei (%): 7%
  Population Tubulin-Different-Phenotype (%): 12%
  Total Cell Count: 915
[10]
  Population Apoptotic (%): 27%
  Population Healthy Nuclei (%): 78%
  Population Hoechst High Intensity Objects (%): 3%
  Population Membrane Permeable-Phenotype (%): 0%
  Population Mitochondria Different-Phenotype (%): 27%
  Population Mitotic Cells (%): 72%
  Population Normal (%): 96%
  Population Pyknosed Nuclei (%): 6%
  Population Tubulin-Different-Phenotype (%): 15%
  Total Cell Count: 685
[11]
  Population Apoptotic (%): 25%
  Population Fragmented Nuclei (%): 15%
  Population Healthy Nuclei (%): 76%
  Population Hoechst High Intensity Objects (%): 3%
  Population Membrane Permeable-Phenotype (%): 0%
  Population Mitochondria Different-Phenotype (%): 18%
  Population Mitotic Cells (%): 75%
  Population Normal (%): 96%
  Population Pyknosed Nuclei (%): 7%
  Population Tubulin-Different-Phenotype (%): 14%
  Total Cell Count: 760
[12]
  Population Apoptotic (%): 50%
  Population Fragmented Nuclei (%): 16%
  Population Hoechst High Intensity Objects (%): 6%
  Population Mitochondria Different-Phenotype (%): 28%
  Population Mitotic Cells (%): 49%
  Population Normal (%): 93%
  Population Tubulin-Different-Phenotype (%): 19%
  Total Cell Count: 756
